Activity calls are given as the source filed them. No cut-off for these calls is given here.
Key:
[1] = tested on: Rattus norvegicus; assay: Antiinflammatory activity in Wistar rat assessed as inhibition of carrageenan-induced paw swelling at 2 x 50 mg/kg, po administered 0.5 to 3 hrs prior to carrageenan challenge measured after 2.5 hrs by plethysmographic analysis relative to control; type: functional
Method in brief: (§1)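 Female Wistar rats (in-house bred, 140–170 g; groups of four) were dosed orally twice, 3 and 0.5 h before a plantar injection of 0.1 mL 1% carrageenan in 0.9% saline into the right hind foot. Both feet were measured by mercury-displacement plethysmography 2.5 h later, and the right-minus-left difference was taken. Group mean % inhibition was calculated against ten concurrent saline-dosed controls, with significance at p < 0.02.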

[2] = Toxicity in po dosed mouse; type: organism-based; settings: in vivo
[3] = tested on: Rattus norvegicus; assay: Antiinflammatory activity in Wistar rat assessed as inhibition of carrageenan-induced paw swelling at 2 x 100 mg/kg, po administered 0.5 to 3 hrs prior to carrageenan challenge measured after 2.5 hrs by plethysmographic analysis relative to control; type: functional; settings: for inhibition in vivo at 100 mg/kg: Rattus norvegicus, Wistar; method in brief: as §1
[4] = tested on: Canis familiaris; assay: Toxicity in dog at 150 mg/kg; type: organism-based, Canis lupus familiaris; set-up: dose 150 mg/kg; settings: in vivo
[5] = tested on: Rattus norvegicus; assay: Antiinflammatory activity in Wistar rat assessed as inhibition of carrageenan-induced paw swelling at 100 mg/kg, po administered 0.5 to 3 hrs prior to carrageenan challenge measured after 2.5 hrs by plethysmographic analysis relative to control; type: functional
Method in brief: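 Groups of four female Wistar rats (140–170 g) were dosed orally twice (2 × 50 or 2 × 100 mg/kg), at 3 and 0.5 h before plantar injection of 0.1 mL 1% carrageenan in 0.9% saline into the right hind foot. Right minus left foot volume was read by mercury-displacement plethysmograph at 2.5 h. Mean group swelling was expressed as % inhibition versus ten concurrent saline-dosed controls; significance p < 0.02.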

Compound CC(CNC(=O)C(F)(F)F)c1ccc(N2CCCCC2)cc1 (stereo unspecified) has an inhibition in vivo at 50 mg/kg [1] of 32% and an LD50 [2] of 600 mg/kg.

For CC(CN)c1cccc(N2CCCCC2)c1 (stereo unspecified), the inhibition ([3]; at 100 mg/kg) was “inactive” and the LD50 [2] was 600 mg/kg.

CC(CN(C)C)c1ccc(N2CCCCC2)cc1.Cl (stereo unspecified) showed an inhibition in vivo at 100 mg/kg [3] of 70% and an LD50 [2] of 600 mg/kg.

Compound CC(C(=O)O)c1ccc(N2CCCCC2)c(Cl)c1 (stereo unspecified) has an inhibition in vivo at 100 mg/kg [3] of 53% and an LD50 [2] of 1200 mg/kg.

With CC(CN)c1ccc(N2CCCCC2)cc1.Cl (stereo unspecified) the inhibition in vivo at 50 mg/kg [1] was 57%, the LD50 [2] was 600 mg/kg and the Activity [4] was “Toxic”.

Compound CC(CN)c1ccc(N2CCCCC2)c(Cl)c1.Cl (stereo unspecified) has an inhibition in vivo at 50 mg/kg [1] of 39% and an LD50 [2] of 600 mg/kg.

Work on CC(C(=O)O)c1ccc(N2CCCCC2)cc1 (stereo unspecified) yielded an inhibition in vivo at 50 mg/kg [1] of 68% and an LD50 [2] of 800 mg/kg.

For CC(C)(O)c1ccc(N2CCCCC2)cc1, the inhibition ([1]; at 50 mg/kg) was “inactive” and the LD50 [2] was 600 mg/kg.

For Cl.NCCc1ccc(N2CCCCC2)cc1, the inhibition in vivo at 100 mg/kg ([3]; po) was 55% and the LD50 [2] was 1200 mg/kg.

C[C@]12CCC(=O)C=C1CC[C@@H]1[C@@H]2[C@@H](O)C[C@@]2(C)[C@H]1CC[C@]2(O)C(=O)CO [HYDROCORTISONE] showed an inhibition in vivo at 50 mg/kg [1] of 35%.

CC(N)Cc1ccc(N2CCCCC2)cc1.O=C(O)CCC(=O)O (stereo unspecified) gave an inhibition in vivo at 50 mg/kg [1] of 33% and an LD50 [2] of 600 mg/kg.

NCCCCc1ccc(N2CCCCC2)c(Cl)c1.O=C(O)CCC(=O)O showed an inhibition in vivo at 100 mg/kg [3] of 71% and an LD50 [2] of 1600 mg/kg.

With NCCc1ccc(N2CCCCC2)cc1.O=C(O)O the “inhibition (INH)” value [3] was 54% and the LD50 [2] was 800 mg/kg.

NCCCCCCc1ccc(N2CCCCC2)cc1.O=C(O)CCC(=O)O showed an inhibition in vivo at 100 mg/kg [3] of 57% and an LD50 [2] of 1200 mg/kg.

Compound Cl.[2H]C([2H])(N)C(C)c1ccc(N2CCCCC2)cc1 (stereo unspecified) has an inhibition in vivo at 50 mg/kg [1] of 47% and an LD50 [2] of 600 mg/kg.

Work on CC(C)c1ccc(N2CCCCC2)cc1.Cl yielded an inhibition in vivo at 50 mg/kg [1] of 30% and an LD50 [2] of 1200 mg/kg.

With Cl.NCCc1ccc(N2CCCCC2)c(Cl)c1 the inhibition in vivo at 100 mg/kg [5] was 58% and the LD50 [2] was 800 mg/kg.

For CC(C)(CN)c1ccc(N2CCCCC2)cc1.O=C(O)CCC(=O)O, the inhibition in vivo at 50 mg/kg [1] was 34% and the LD50 [2] was 400 mg/kg.

For OCCc1ccc(N2CCCCC2)cc1, the inhibition in vivo at 100 mg/kg [3] was 51% and the LD50 [2] was 1200 mg/kg.

Compound NCC(C(=O)O)c1ccc(N2CCCCC2)cc1 (stereo unspecified) has an inhibition in vivo at 100 mg/kg [3] of 40% and an LD50 [2] greater than 1600 mg/kg.

Work on O=C(O)Cc1ccc(N2CCCCC2)cc1 yielded an inhibition in vivo at 100 mg/kg [3] of 51% and an LD50 [2] of 800 mg/kg.

CNCCc1ccc(N2CCCCC2)cc1.O=C(O)CCC(=O)O gave an inhibition in vivo at 50 mg/kg [1] of 33% and an LD50 [2] of 600 mg/kg.

For O=C(NCCc1ccc(N2CCCCC2)cc1)C(F)(F)F, the inhibition in vivo at 100 mg/kg [3] was 60% and the LD50 [2] was 1600 mg/kg.

For Cl.NCCc1cccc(N2CCCCC2)c1, the inhibition in vivo at 50 mg/kg [1] was 39% and the LD50 [2] was 600 mg/kg.

Compound CN(CCc1ccc(N2CCCCC2)cc1)C(=O)C(F)(F)F.Cl has an inhibition in vivo at 100 mg/kg [3] of 38% and an LD50 [2] of 1600 mg/kg.

Work on CC(CO)c1ccc(N2CCCCC2)cc1 (stereo unspecified) yielded an inhibition in vivo at 100 mg/kg [3] of 71% and an LD50 [2] of 1600 mg/kg.

In the case of CCCCC1C(=O)N(c2ccccc2)N(c2ccccc2)C1=O [PHENYLBUTAZONE], the inhibition in vivo at 100 mg/kg [3] was 50%.

For NCCCCc1ccc(N2CCCCC2)cc1.O=C(O)O, the inhibition in vivo at 100 mg/kg [3] was 54% and the LD50 [2] was 600 mg/kg.

With O=C(Cc1ccc(N2CCCCC2)cc1)NCCc1ccc(N2CCCCC2)cc1 the inhibition in vivo at 100 mg/kg [3] was 22% and the LD50 [2] was 1600 mg/kg.

c1cc(N2CCCCC2)ccc1CCN1CCCCC1 showed an inhibition in vivo at 50 mg/kg [1] of 46% and an LD50 [2] of 400 mg/kg.

For O=C(O)Cc1ccc(N2CCCCC2)c(Cl)c1, the inhibition in vivo at 100 mg/kg [3] was 43% and the LD50 [2] was 800 mg/kg.

Source: ChEMBL document CHEMBL3243965, “Potential antiinflammatory compounds. 1. Antiinflammatory phenylpiperidine derivatives” (J Med Chem, 1979)
